Assay results from ChEMBL document CHEMBL2046278, “Development and evaluation of multifunctional agents for potential treatment of Alzheimer's disease: application to a pyrimidine-2,4-diamine template” (Bioorg Med Chem Lett, 2012).
The source made the active and inactive calls. The calls are words filed in the database; no cut-off is given here. Peptide text beside a SMILES is read from it. * marks the point of attachment. Cbz = O=C(OCc1ccccc1)*

Tests used:
[1] = Inhibition of self-induced amyloid beta (1 to 40) aggregation at 100 uM after 24 hrs by thioflavin T-based fluorescence analysis
Summary of the method: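 Aβ1-40 peptide aggregating on its own, without hAChE, with test compound at 100 μM. Aggregation read by thioflavin T fluorescence and expressed as % inhibition. Reported as the mean of two separate experiments (n = 4), with deviation from the mean under 10% of the mean value.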

Cholinesterase = Cholinesterase (Equus caballus, UniProt P81908); experiment: Inhibition of equine BuChE using butyrylthiocholine iodide as substrate after 5 mins by DTNB method
Sequence of Cholinesterase (P81908 whole entry): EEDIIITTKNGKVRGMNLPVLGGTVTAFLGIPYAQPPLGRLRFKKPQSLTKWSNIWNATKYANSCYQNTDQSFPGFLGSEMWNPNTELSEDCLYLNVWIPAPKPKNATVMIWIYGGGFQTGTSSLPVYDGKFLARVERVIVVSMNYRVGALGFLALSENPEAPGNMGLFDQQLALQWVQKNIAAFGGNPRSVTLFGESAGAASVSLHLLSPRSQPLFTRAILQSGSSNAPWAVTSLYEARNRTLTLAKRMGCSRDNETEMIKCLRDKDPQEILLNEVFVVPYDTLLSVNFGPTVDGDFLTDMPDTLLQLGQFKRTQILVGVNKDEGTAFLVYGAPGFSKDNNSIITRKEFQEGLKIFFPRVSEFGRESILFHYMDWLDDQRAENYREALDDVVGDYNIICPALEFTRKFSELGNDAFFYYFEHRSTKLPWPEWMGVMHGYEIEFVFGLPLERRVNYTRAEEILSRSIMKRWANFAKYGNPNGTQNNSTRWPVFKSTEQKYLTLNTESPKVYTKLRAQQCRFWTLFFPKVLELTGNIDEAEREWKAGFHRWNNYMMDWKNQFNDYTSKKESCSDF

[2] = Selectivity ratio of IC50 for human AChE to IC50 for equine BuChE
Acetylcholinesterase = Acetylcholinesterase (Homo sapiens, UniProt P22303); experiment: Inhibition of human AChE using acetylthiocholine iodide as substrate after 5 mins by DTNB method
Sequence of Acetylcholinesterase (P22303 whole entry): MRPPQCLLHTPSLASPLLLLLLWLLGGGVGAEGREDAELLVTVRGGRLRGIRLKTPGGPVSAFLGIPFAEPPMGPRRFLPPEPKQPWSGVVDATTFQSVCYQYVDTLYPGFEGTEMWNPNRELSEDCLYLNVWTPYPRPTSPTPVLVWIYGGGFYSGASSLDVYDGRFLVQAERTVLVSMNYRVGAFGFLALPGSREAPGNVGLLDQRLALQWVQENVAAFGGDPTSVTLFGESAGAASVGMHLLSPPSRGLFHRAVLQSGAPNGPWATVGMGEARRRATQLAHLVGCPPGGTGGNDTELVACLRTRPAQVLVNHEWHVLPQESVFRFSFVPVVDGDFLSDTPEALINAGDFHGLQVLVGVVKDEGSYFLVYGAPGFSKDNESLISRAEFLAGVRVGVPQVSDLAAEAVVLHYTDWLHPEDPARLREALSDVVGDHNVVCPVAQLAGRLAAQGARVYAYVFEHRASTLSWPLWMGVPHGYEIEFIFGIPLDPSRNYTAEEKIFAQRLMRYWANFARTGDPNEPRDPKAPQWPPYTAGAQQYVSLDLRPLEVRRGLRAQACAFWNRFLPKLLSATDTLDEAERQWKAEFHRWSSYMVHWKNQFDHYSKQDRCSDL

Beta-secretase 1 [3] = target: T1, Beta-secretase 1 (Homo sapiens, UniProt P56817); experiment: Inhibition of BACE1
T1 sequence (P56817 whole entry): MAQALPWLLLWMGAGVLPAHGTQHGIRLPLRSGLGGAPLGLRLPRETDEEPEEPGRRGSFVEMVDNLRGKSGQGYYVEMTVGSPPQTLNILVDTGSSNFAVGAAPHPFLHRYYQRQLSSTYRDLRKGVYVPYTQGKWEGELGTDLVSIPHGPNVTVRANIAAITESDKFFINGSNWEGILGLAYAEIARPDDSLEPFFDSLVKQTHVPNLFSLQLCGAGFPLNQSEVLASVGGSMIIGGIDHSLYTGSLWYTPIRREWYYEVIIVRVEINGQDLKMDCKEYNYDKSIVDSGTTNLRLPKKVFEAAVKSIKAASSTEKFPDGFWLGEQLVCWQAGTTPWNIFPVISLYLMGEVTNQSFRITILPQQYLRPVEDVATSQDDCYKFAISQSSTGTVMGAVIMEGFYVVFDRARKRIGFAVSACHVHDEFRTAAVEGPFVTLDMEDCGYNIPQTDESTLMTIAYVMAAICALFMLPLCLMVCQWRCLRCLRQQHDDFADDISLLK

Beta-secretase 1 [4] = target: T1, Beta-secretase 1; experiment: Inhibition of BACE1 at 10 uM
[5] = Induction of disassembly of preformed amyloid beta (1 to 40) fibrils assessed as disaggregated fibrils at 10 uM after 3 days by transmission electron microscopic analysis
Summary of the method: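 Aβ1-40 fibrils were preformed over a three-day pre-fibrillization period. Compound was then incubated with the fibrils at 10 μM, and fibril morphology and disassembly were examined by transmission electron microscopy.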

[6] = Inhibition of amyloid beta (1 to 40) fibril formation at 10 uM coincubated with amyloid beta (1 to 40) peptide after 72 hrs by transmission electron microscopic analysis
[7] = Cytotoxicity against human SH-SY5Y cells assessed as cell viability at 40 uM after 24 hrs by MTT assay; type: cell-based; conditions: read-out: Activity

Row | Compound | inhibition [1] | IC50 (Cholinesterase) [µM] | Ratio IC50 [2] | IC50 (Acetylcholinesterase) [µM] | IC50 (Beta-secretase 1 [3]) [µM] | inhibition (Beta-secretase 1 [4]) [%] | inhibition [5] | inhibition [6] | viability at 24 h, 40 µM [7] [%]
1 | c1ccc(CN2CCC(Nc3nccc(NCc4ccc5c(c4)OCO5)n3)CC2)cc1 | 18.6% | 3.9 | 3.2 | 12.6 | 1.4 |  |  |  | 
2 | Brc1ccc(CNc2ccnc(NC3CCN(Cc4ccccc4)CC3)n2)cc1 | 48.4% | 4.1 | 2.4 | 9.9 |  | 33 | Active | Active | 
3 | CC(C)C[C@@H](C=O)NC(=O)[C@H](CC(C)C)NC(=O)[C@@H](NC(=O)OCc1ccccc1)C(C)C (Cbz-Val-Leu-Leu-aldehyde) |  |  |  |  | 14 |  |  |  | 
4 | COc1ccc(CNc2ccnc(NC3CCN(Cc4ccccc4)CC3)n2)cc1 | 18.2% | 4.9 | 1.9 | 9.4 | 0.6 |  |  |  | 
5 | Cc1ccc(CNc2ccnc(NC3CCN(Cc4ccccc4)CC3)n2)cc1 | 21.9% | 2.5 | 5.2 | 12.9 | 11.1 |  |  |  | 
6 | Clc1ccc(CNc2ccnc(NC3CCN(Cc4ccccc4)CC3)n2)cc1 | 42.6% | 2.8 | 3.1 | 8.8 | 3.2 |  | Active | Active | 
7 | Clc1ccccc1CNc1ccnc(NC2CCN(Cc3ccccc3)CC2)n1 | 42.2% | 2.4 | 3.2 | 7.7 | 1.7 |  |  |  | 
8 | Fc1ccc(CNc2ccnc(NC3CCN(Cc4ccccc4)CC3)n2)cc1 | 29.8% | 2.2 | 3.5 | 7.7 | 0.7 |  |  |  | 
9 | COc1ccc2c3c1O[C@H]1C[C@@H](O)C=C[C@@]31CCN(C)C2 | 48% |  |  |  |  |  |  | Active | 
10 | COc1cc(CNc2ccnc(NC3CCN(Cc4ccccc4)CC3)n2)cc(OC)c1OC | inactive | 7.7 | 1.3 | 10.3 | 8.9 |  |  |  | 
11 | Clc1cccc(CNc2ccnc(NC3CCN(Cc4ccccc4)CC3)n2)c1 | 39.9% | 2.5 | 3.1 | 7.7 | 0.6 |  |  |  | 
12 | COc1ccc(CNc2ccnc(NC3CCN(Cc4ccccc4)CC3)n2)cc1OC | 17.4% | 11.4 | 0.9 | 9.9 |  | 34 |  |  | 81
